Source: ChEMBL document CHEMBL3102836, “Dioxatricyclic and oxabicyclic polyketides from Trichocladium opacum” (J Nat Prod, 2014)
Active and inactive are the calls of the source. The calls are words filed in the database; no cut-off is given here.

Assays:
Assay type in all cases: functional, cell-based
SW480 [1] = test: Cytotoxicity against human SW480 cells at 20 ug/ml after 48 hrs by MTS assay
Summary of the method: (§1)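 Single-concentration test at 20 μg/mL. Triplicate wells seeded at (2−5) × 10^3 cells, attached overnight, then medium replaced with compound-containing medium (100 mM DMSO stock; vehicle wells 0.1% DMSO); cisplatin positive control. 48 h exposure at 37 °C, humidified 5% CO2. MTS added, 90 min at 37 °C in dark, read at 490 nm.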

A549 [2] = test: Cytotoxicity against human A549 cells at 20 ug/ml after 48 hrs by MTS assay; summary of the method: as §1
HeLa [3] = test: Cytotoxicity against human HeLa cells at 20 ug/ml after 48 hrs by MTS assay; summary of the method: as §1
HCT-116 [4] = test: Cytotoxicity against human HCT116 cells at 20 ug/ml after 48 hrs by MTS assay; summary of the method: as §1
A549 [5] = test: Cytotoxicity against human A549 cells after 48 hrs by MTS assay; conditions: A549, 48 h
Summary of the method: (§2)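 Triplicate wells seeded at (2−5) × 10^3 cells (by growth rate), attached overnight, then medium replaced with medium carrying serial dilutions from 100 mM DMSO stocks (vehicle wells 0.1% DMSO); cisplatin positive control. 48 h at 37 °C, humidified 5% CO2. MTS added, 90 min at 37 °C in dark, absorbance 490 nm; IC50 reported.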

HCT-116 [6] = test: Cytotoxicity against human HCT116 cells after 48 hrs by MTS assay; conditions: HCT-116, 48 h; summary of the method: as §2
SW480 [7] = test: Cytotoxicity against human SW480 cells after 48 hrs by MTS assay; conditions: SW480, 48 h; summary of the method: as §2
HeLa [8] = test: Cytotoxicity against human HeLa cells after 48 hrs by MTS assay; summary of the method: as §2

| SMILES | Activity (SW480 [1]) | Activity (A549 [2]) | Activity (HeLa [3]) | Activity (HCT-116 [4]) | IC50 (A549 [5]) | IC50 (HCT-116 [6]) | IC50 (SW480 [7]) | IC50 (HeLa [8]) |
| --- | --- | --- | --- | --- | --- | --- | --- | --- |
| COC(=O)[C@]12[C@H](C)[C@H](C[C@H](O)[C@H]1O)O[C@H]2C(C)=O | inactive | inactive | inactive | inactive |  |  |  |  |
| C[C@@H]1C=C[C@H](O)[C@H]2O[C@@]3(C)OC(=O)[C@@]12[C@@H]3O |  |  | inactive |  | 83.6 µM | 48.8 µM | 54.9 µM |  |
| C[C@@H]1CC[C@H](O)[C@H]2O[C@@]3(C)OC(=O)[C@@]12[C@H]3O |  |  | inactive |  | 61 µM | 56.6 µM | 51.9 µM |  |
| C[C@@H](O)[C@@H](O)[C@]12C(=O)O[C@H](C=C[C@@H]1C)[C@H]2O |  |  |  |  | 52.3 µM | 41.7 µM | 43.6 µM | 44.3 µM |
| C[C@@H]1C=C[C@H](O)[C@H]2O[C@@]3(C)OC(=O)[C@@]12[C@H]3O | inactive | inactive | inactive | inactive |  |  |  |  |
